Bioassay records deposited in PubChem BioAssay by The Scripps Research Institute Molecular Screening Center.
Rows were chosen to be rich in hits. Some 1.8% of all compounds tested hit in one or more screens of this group.
TCR CD3 inh: blocks the human TCR-CD3 interaction; inhibition, % at 9.4 µM; hit rate 0.37% among 360,000; TAMRA-labeled TCR probe fluorescence, biochemical; in the data active means inhibition above about 19%;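 further: recombinant mutant TCR 2C K166C tagged with TAMRA read by polarization; 0% = receptor in buffer alone and 100% = receptor with positive control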
ABHD4 inh: ABHD4 (mouse) inhibition, primary FP screen; purified mABHD4, FP-Rh probe fluorescence polarization; Q8VD66; AID 720543; inhibition, % at 8.92 µM; hit rate 0.54% among 370,000;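 active means inhibition exceeding the mean over every tested compound plus 3 SD, cut at about 30% in these data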;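 further: 0% = plate median of compound wells and 100% = S159A mutant with DMSO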
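Assay system: Wild-type mouse ABHD4 protein | Medium: HEPES pH 7.0 buffer, 150 mM NaCl, 0.01% Pluronic F-127 | Incubation: Enzyme–compound pre-incubation 45 min, then probe 60 min, both 25 °C | Technique: Fluorescence polarization with parallel and perpendicular emission, 525/598 nm | Evaluation: % inhibition of FP-Rh probe binding versus controls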
HTRA1 inh: HTRA1 (human) protease inhibition; recombinant HTRA1, FP-rhodamine activity-based probe, fluorescence polarization; inhibition, % at 5.96 µM; hit rate 0.5% among 340,000; in the data active means inhibition above about 36%;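 further: 0% = enzyme with DMSO and 100% = wells lacking enzyme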
Target sequence (Q92743 whole entry, looked up): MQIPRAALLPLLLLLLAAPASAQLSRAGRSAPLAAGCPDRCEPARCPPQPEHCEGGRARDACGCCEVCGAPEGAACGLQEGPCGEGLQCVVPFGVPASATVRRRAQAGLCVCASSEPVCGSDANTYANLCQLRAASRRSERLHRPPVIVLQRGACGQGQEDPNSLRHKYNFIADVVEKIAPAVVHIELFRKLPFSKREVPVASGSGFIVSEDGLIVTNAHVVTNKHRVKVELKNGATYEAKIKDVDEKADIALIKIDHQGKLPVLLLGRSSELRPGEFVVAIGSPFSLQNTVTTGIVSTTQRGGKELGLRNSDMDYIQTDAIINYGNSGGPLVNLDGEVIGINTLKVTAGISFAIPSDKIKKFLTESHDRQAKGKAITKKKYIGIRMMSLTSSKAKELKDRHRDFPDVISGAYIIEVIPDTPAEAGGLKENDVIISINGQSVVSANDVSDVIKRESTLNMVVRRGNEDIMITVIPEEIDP
PME-1 inh: blocks human protein phosphatase methylesterase 1; inhibition, % at 5.9 µM; recombinant PME-1, FP-Rh probe fluorescence polarization; hit rate 0.53% among 320,000;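 active means inhibition above the campaign mean of all compounds plus 3 SD, cut at about 26% in these data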;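 further: competitive labeling of PME-1 active site by serine hydrolase directed probe; 0% = PME-1 with DMSO and 100% = wells lacking PME-1 enzyme; inhibitors block probe labeling so polarization falls and inhibition rises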
Fam108B inh: blocks mouse Fam108B hydrolase in RBBP9 counter-screen; recombinant Fam108B, FP-Rh probe fluorescence polarization; inhibition, % at 9.51 µM; hit rate 0.33% among 300,000;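 active means inhibition above the screen mean inhibition plus 3 SD, computed separately per campaign, cut at about 18% in these data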;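 further: inhibitors lower polarization as less probe binds the enzyme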
SIAE primary: human SIAE inhibition, primary screen. Q9HAT2. SIAE FP-Rh probe binding, fluorescence polarization. inhibition, % at 9.66 µM. hit rate 0.69% among 370,000;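 active means inhibition above a cutoff: mean of compounds within the control limits plus 3 SD of those, cut at about 17% in these data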;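 further: 0% = plate median of compound wells and 100% = probe without SIAE protein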
SIAE inh conf: confirmation of human SIAE inhibitors; inhibition, % at 9.66 µM; hit rate 13% among 2,300; SIAE FP-Rh activity-based probe, fluorescence polarization; AID 1117263; shares compounds with SIAE primary;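 active means mean inhibition of the replicates above the hit cutoff set in the primary screen, cut at about 17% in these data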;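 further: 0% = SIAE with DMSO and probe and 100% = probe without SIAE; inhibitors lower polarization as more probe stays unbound to SIAE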
Starred values were filed as active, the others as inactive; / = not tested or not shown.

SMILES | TCR CD3 inh | ABHD4 inh | HTRA1 inh | PME-1 inh | Fam108B inh | SIAE primary | SIAE inh conf
O=C(Nc1ccc(Nc2ccccc2)cc1)c1ccc(Cl)cc1[N+](=O)[O-] | -8 | 8 | / | 7 | 6 | 21* | 5
COc1ccc(CNc2ccc3c(c2)ncn3C)cc1OC | 1 | 5 | 1 | -1 | -2 | 18* | 6
CCCOc1ccc(C(=O)N/N=C/c2c[nH]c3ccc(Br)cc23)cc1 | 0 | -7 | 1 | 22 | 8 | 19* | -12
C/C(=N\Nc1nc2ccccc2[nH]1)c1ccc2c(c1)OCCO2 | 4 | 22 | 14 | -31 | 7 | 20* | 13
O=[N+]([O-])c1cccc(N/N=C/c2ccc(N3CCOCC3)cc2)c1 | -10 | 8 | 26 | 9 | 12 | 18* | 6
CN(C)c1nc2c(N)ncnc2n1[C@H]1O[C@@H](CO)[C@H](O)[C@@H]1O | 1 | 5 | 2 | / | / | 22* | 2
COc1ccc(N=Nc2ccc3ccccc3c2)c(O)c1 | -1 | 7 | 3 | 1 | -1 | -13 | /
CN1/C(=C\C=Nc2ccc3ccccc3c2)C(C)(C)c2ccccc21 | / | / | -22 | 4 | 3 | / | /
CCOC(=O)c1[nH]c(C)c(C(=O)N2CCOCC2)c1C | -1 | -2 | 1 | -2 | -1 | 22* | 2
O=C(CNc1ccc2ccccc2c1)N/N=C/c1ccc(OC(=O)/C=C/c2ccco2)cc1 | -3 | -6 | 8 | 30* | 16 | 22* | 14
COc1ccc(-c2nnc(SCc3c(F)cccc3F)n2N)cc1 | / | 4 | / | / | / | -4 | /
C[C@H](O)[C@@H]1CN2CCc3c([nH]c4c(-c5ccc6c(c5)OCO6)cccc34)[C@@H]2C[C@@H]1N(C)C(=O)c1ccccc1F | / | 1 | / | / | / | -3 | /
CCN(CC)c1ccc(/C=N/NC(=O)c2cccc(S(=O)(=O)N3CCOCC3)c2)c(O)c1 | -2 | 15 | 21 | 7 | 5 | 20* | 11
Cc1cc(SCC(=O)NC2CC2)nc2ccccc12 | -9 | 4 | -2 | / | / | 9 | /
O=S(=O)(NCc1csc(-c2cccs2)n1)c1cccc(C(F)(F)F)c1 | 2 | -7 | -22 | -7 | -4 | 6 | /
Cc1nn(-c2ccccc2Cl)c(Cl)c1/C=N/Nc1cccc(C(=O)O)c1 | 2 | 9 | -2 | -2 | 2 | 5 | /
Cc1ccc(NCC(O)C(O)C(O)CO)cc1C (configuration not stated) | 5 | 4 | 8 | 1 | -1 | -11 | /
C/C(=N\N=c1/sc2ccccc2n1C)c1ccc(N2CCOCC2)cc1 | -1 | 6 | 7 | 4 | 1 | 19* | 6
Cc1ccc(CNc2ccc3c(c2)ncn3C)cc1 | 2 | 3 | 3 | 6 | -1 | 10 | /
COc1ccccc1NC(=O)O[C@@H]1CC[C@@]23CCCN2C(=O)CCC[C@H]3C1 | / | 2 | / | / | / | 5 | /
O=C(Cc1c[nH]c2ccccc12)Nc1ccc(Nc2cccnc2)c(-c2ccc(Oc3ccccc3)cc2)c1 | 1 | 9 | / | / | / | 18* | 6
CCNC(=O)C1(C)CCCN(C(=O)COCc2ccccc2)C1 (configuration not stated) | -3 | 0 | / | / | / | 4 | /
COc1ccc(O)c(C=Nc2cc(NC(C)=O)c(Cl)cc2Cl)c1 | -7 | -5 | -1 | 2 | -6 | 18* | 1
CC(NC(=O)CCn1c(=S)[nH]c2ccsc2c1=O)c1ccccc1 (configuration not stated) | -5 | 3 | 1 | -10 | -1 | 19* | 1
CCOC(=O)C1CCCN(C(=O)c2ccc(OC)c([N+](=O)[O-])c2)C1 (configuration not stated) | -2 | 5 | 4 | -7 | -1 | 30* | -3
CCOC(=O)N/N=C/c1cn(Cc2ccc(Cl)cc2)c2ccccc12 | 3 | -2 | -9 | 2 | 3 | 18* | -4
O=C(O)c1ccc(-c2nc(-c3ccccc3)c(-c3ccccc3)[nH]2)cc1 | -1 | -10 | -6 | 0 | 5 | 10 | /
Nc1ccc(-c2nc3ccc([N+](=O)[O-])cc3[nH]2)cc1 | -5 | 12 | 5 | 7 | 11 | 7 | /
